Assay outcomes from PubChem.
The list is not random: actives were taken first. Their share in the collection is about 4.5%.
OX1R antag-1 – OX1R (HCRTR1) antagonists, primary screen, fluorescence, CHO/OX1R cells, Fluo-8 calcium, orexin A; Fluo-8 calcium fluorescence; inhibition, % at 5 µM; 330,000 tested, 0.43% active;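 active = inhibition above its plate's threshold, mean inhibition of all tested compounds on the plate plus 3 SD, cut at about 37% in these data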;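 note: 0% = orexin A challenge wells and 100% = SB-334867-A antagonist wells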
Target sequence (O43613 whole entry, looked up): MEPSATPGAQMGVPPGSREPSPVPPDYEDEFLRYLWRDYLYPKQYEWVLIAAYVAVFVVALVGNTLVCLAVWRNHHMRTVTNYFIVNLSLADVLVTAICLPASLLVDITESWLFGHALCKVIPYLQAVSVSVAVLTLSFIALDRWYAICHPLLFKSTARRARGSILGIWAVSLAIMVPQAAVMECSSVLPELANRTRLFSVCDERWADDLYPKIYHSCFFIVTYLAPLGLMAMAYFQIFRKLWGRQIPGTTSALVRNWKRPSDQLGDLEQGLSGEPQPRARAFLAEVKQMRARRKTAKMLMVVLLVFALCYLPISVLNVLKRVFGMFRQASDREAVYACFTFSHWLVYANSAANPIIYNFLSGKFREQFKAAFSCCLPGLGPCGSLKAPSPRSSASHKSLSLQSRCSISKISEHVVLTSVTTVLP
TAAR1 antag – human TAAR1 antagonists, primary screen, Fluo-8 calcium fluorescence, CHO RD-HGA16 cells. antagonist. inhibition, % at 3 µM. 360,000 tested, 1.5% active. AID 624466, 2012;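 active = inhibition above a per-plate cutoff, the mean inhibition of test compounds on that plate plus 3 SD, cut at about 49% in these data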;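 note: 0% = DMSO plus EC80 beta-PEA response and 100% = DMSO alone without agonist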
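Assay system: CHO-derived RD-HGA16 cells stably expressing human TAAR1 plus Gα16. Timing: 140 s kinetic read after compound, 140 s after agonist. Technique: kinetic Fluo-8 calcium fluorescence measurement. Measure: % inhibition of agonist calcium response.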
GPR7 antag – GPR7 receptor antagonists, primary screen, cell-based, fluorescence, single concentration. GPR7-expressing cells, fluorescence antagonist assay. inhibition, % at 4.4 µM. 290,000 tested, 1.1% active; in the data active = inhibition above about 16%, passing the limit was not always enough;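 note: cells stimulated with the agonist NPW; 0% = agonist with vehicle and 100% = vehicle without agonist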
Target sequence (P48145 whole entry, looked up): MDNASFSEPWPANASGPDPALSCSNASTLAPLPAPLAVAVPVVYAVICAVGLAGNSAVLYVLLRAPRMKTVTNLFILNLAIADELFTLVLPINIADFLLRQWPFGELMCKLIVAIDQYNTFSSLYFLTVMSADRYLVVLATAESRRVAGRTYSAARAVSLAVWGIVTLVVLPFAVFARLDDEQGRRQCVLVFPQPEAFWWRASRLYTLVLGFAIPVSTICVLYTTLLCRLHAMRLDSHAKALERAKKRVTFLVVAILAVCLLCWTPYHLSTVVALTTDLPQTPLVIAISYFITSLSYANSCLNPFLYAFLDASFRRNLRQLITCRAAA
CHO parental Ca – ATP-evoked calcium signal inhibitors, parental CHO, primary screen, counter-screen for OX1R antagonist project, cell-based, fluorescence, Fluo-8 calcium dye. parental CHO-K1, ATP-induced calcium, Fluo-8 fluorescence. inhibition, % at 5.6 µM. 330,000 tested, 0.63% active. AID 463079, 2010;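 active = inhibition above that plate's mean sample inhibition plus 3 SD, cut at about 26% in these data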;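 note: 0% = ATP-challenged DMSO wells and 100% = DMSO wells without ATP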
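Test system: parental CHO cells; detection: calcium-sensitive Fluo-8 fluorescence; evaluation: percent inhibition of calcium signal; also added: ATP as calcium-mobilizing challenge; repeats: one well per compound; control set: ATP-challenged DMSO wells low, unchallenged DMSO wells high; compound: single nominal dose of 5.6 µM per compound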
TAAR1 agonist – human TAAR1 agonists, primary screen, Fluo-8 calcium fluorescence, CHO RD-HGA16 cells | Trace amine-associated receptor 1 (Homo sapiens), Q96RJ0 | vehicle wells 0%, saturating PEA agonist 100% | AID 624467, 2012 | activation, % at 3 µM | 360,000 tested, 0.99% active;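 active = activation above the mean activation of all test compounds in the run plus 3 SD, cut at about 38% in these data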
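test system = CHO RD-HGA16 cells carrying human TAAR1 plus Gα16 | schedule = 17-24 h seeding, 75 min 37 °C dye, 30 min RT | compound dosing = 3 µM single concentration | control set = DMSO and PEA EC100 | replicates = n 1 | signal = Fluo-8 fluorescence, 5 s baseline then 140 s kinetic read | measure = percent activation vs PEA EC100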
OX1R antag-2 – antagonists of human orexin 1 receptor (OX1R). 330,000 tested, 1.8% active. OX1R-expressing cells, FRET antagonist read-out. Orexin/Hypocretin receptor type 1 (Homo sapiens), O43613. inhibition, % at 6.6 µM; in the data active = inhibition mostly above about 38%, no sharp cut-off; inactive = mostly below about 40%;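 note: 0% = agonist challenge alone and 100% = reference antagonist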
* hit, by the source's call; . = not tested or not shown.

SMILES | OX1R antag-1 | TAAR1 antag | GPR7 antag | CHO parental Ca | TAAR1 agonist | OX1R antag-2
CN(C)CCn1cnc2c(c1=N)C(c1ccccc1)c1ccc3ccccc3c1O2 (stereo not drawn) | -12.8 | 8.8 | 29.2 | -5.1 | 2.5 | 8.8
CC1(C)Cc2cccc(OCC(=O)Nc3ccccc3F)c2O1 | -32.8 | -9.8 | . | -19.6 | 3.1 | 15.2
CCCCNc1ccc(S(N)(=O)=O)cc1[N+](=O)[O-] | -10.7 | . | -11.7 | -3.1 | . | 41.6
COCCN1C(=O)/C(=C/c2ccc(N3CCCC3)cc2)SC1=S | 50.4* | 50.2* | 1.1 | 41.6* | 51.6* | 13.3
CCOC(=O)c1cnc2ccc(C(=O)OC)cc2c1Nc1ccc(C(=O)O)cc1 | -8.2 | 8.4 | -9.1 | -10.4 | 15.0 | 8.4
Nc1cc(Cl)ccc1C(=O)OCC(=O)N1CCCC1 | -13.3 | -11.6 | -8.2 | -3.9 | 0.6 | -8.7
CCOc1ccccc1CNc1ncnc2ccc(-c3c(C)noc3C)cc12 | 33.9 | 36.7 | . | 4.3 | 2.5 | 33.1*
Cn1c2ccccc2c2cc(/C=N/NC(=O)c3cc(O)cc(O)c3)ccc21 | 14.1 | -23.7 | -15.6 | -7.9 | 1.0 | 73.8*
O=C1CC(C(=O)N2CCc3ccccc32)CN1c1ccccc1 (stereo not drawn) | -24.3 | -2.7 | -11.1 | -21.0 | 1.5 | 4.0
COc1cccc(N2CCN(c3ccc(N4C(=O)CCC4=O)cc3[N+](=O)[O-])CC2)c1 | 28.3 | -12.9 | -2.6 | 32.9* | 5.6 | 38.3
CCOc1ccc(CSC(=N)N)cc1 | -1.4 | -5.0 | -10.9 | 5.0 | 12.0 | 5.2
CC(C)c1ccc(CN2CC(C(=O)Nc3ccccc3)CC2=O)cc1 (stereo not drawn) | 5.6 | 6.4 | 17.4* | -6.4 | 2.9 | 3.6
COc1ccc(NC(=O)/C(Cl)=C(/Cl)S(=O)(=O)Cc2ccc(C)cc2)cn1 | . | . | 24.1* | . | . | .
CCOc1ccc(CCNC(=O)Cn2ncn3nc(-c4ccc(OC)cc4)cc3c2=O)cc1OCC | -17.2 | -7.1 | -6.3 | -13.4 | 0.3 | 13.3
Cc1nn2c(-c3ccccc3)nnc2c2ccccc12 | -12.9 | 6.5 | -20.6 | -18.2 | -0.6 | 64.1*
COC(=O)c1cc(NC(=O)CN(c2ccc(OC)cc2)S(=O)(=O)c2ccc(F)cc2)ccc1Cl | . | 53.0* | -14.6 | . | 7.2 | .
Cc1cc(=O)n(C(C)Cc2ccccc2)n1C(C)Cc1ccccc1 (stereo not drawn) | . | -13.0 | . | . | 2.9 | .
O=C(CNC(=O)c1ccc(F)cc1)NCc1ccc(S(=O)(=O)N2CCOCC2)cc1 | . | -12.6 | . | . | 6.4 | .
Cc1nc(SCC(=O)Nc2nc3ccccc3s2)c(C#N)c(C)c1C | -16.8 | 9.6 | -9.7 | -17.4 | 4.1 | 53.2*
COc1ccccc1C(=O)Nc1ccc(Cc2ccncc2)cc1 | -23.4 | 18.0 | 5.9 | -9.9 | 3.4 | 15.2
CCOC(=O)c1sc(NC(=O)c2ccc(S(=O)(=O)N(C)C)cc2)nc1C | -0.1 | 0.5 | 0.6 | -4.7 | 4.4 | 19.5
CCN=C1SC(C(=O)Nc2cccc(Cl)c2)CC(=O)N1CC (stereo not drawn) | -17.5 | 58.2* | 1.4 | 4.3 | 22.9 | 0.6
CC1Cc2cc(S(=O)(=O)N3CCCCC3C)ccc2N1C(=O)C1CCC1 (stereo not drawn) | -3.8 | -8.2 | -3.6 | 2.6 | 3.1 | 13.3
CSCCC(NC(=O)COc1ccccc1)C(=O)N(C)Cc1ccc(SC)cc1 (stereo not drawn) | -3.1 | 52.5* | . | -16.5 | 18.7 | 15.8
O=C(CCNS(=O)(=O)c1cccc2nsnc12)NCc1ccccc1 | -16.5 | -27.4 | -9.2 | -0.7 | 3.9 | 76.6*
SMILES | OX1R antag-1 | TAAR1 antag | GPR7 antag | CHO parental Ca | TAAR1 agonist | OX1R antag-2
Nn1cnnc1N/N=C/c1ccc(F)cc1 | -3.3 | -12.1 | -16.8 | -1.9 | 5.2 | 65.1*
COc1cc(N=c2ssnc2Cl)cc(OC)c1OC | -19.4 | 21.6 | 8.8 | -7.8 | 41.6* | 33.4
OC(CNCC(c1ccc(Cl)cc1Cl)c1c[nH]c2ccccc12)c1ccccc1 (stereo not drawn) | 17.1 | 24.5 | 19.0 | 32.6* | 29.9 | 3.0
CCC1Sc2ccc(S(=O)(=O)Nc3ccc(OC)cc3)cc2NC1=O (stereo not drawn) | 7.9 | 23.8 | 18.3 | 7.6 | 55.5* | 2.4
O=C(CNC(=O)c1cc(Cl)cc([N+](=O)[O-])c1)NC1CC1 | -0.4 | 10.0 | . | -5.2 | 0.3 | 47.8*
COc1ccc2nc(N3CCN(C(=O)C4COc5ccccc5O4)CC3)sc2c1 (stereo not drawn) | -16.3 | 31.9 | . | -21.4 | 9.2 | 20.3
CC(C)C[C@H]1COc2cccc(F)c2S(=O)(=O)N1 | . | -6.2 | . | . | -0.5 | .
O=C(Nc1ccncc1)c1cccc(S(=O)(=O)N2CCc3ccccc32)c1 | 48.2* | 3.6 | . | 58.9* | 4.8 | 48.4*
Cc1ccc(S(=O)(=O)N(C)C)cc1NC(=O)COC(=O)Cc1ccsc1 | 3.1 | -17.4 | . | -27.4 | 0.5 | 10.8
Cc1cc2c(c(=O)o1)[C@@]1(C(=O)N(C)c3c(Br)cccc31)C1=C(CCCC1=O)O2 | . | -19.6 | . | . | 1.3 | .
CCOc1ccc(-c2ncncc2-c2ccc(OC)c(OC)c2)c(O)c1 | -15.5 | -5.2 | -20.6 | -11.1 | 1.7 | 10.8
CCCCNc1ccc2c(c1)OC[C@H](Cc1ccccc1)NS2(=O)=O | . | 2.4 | . | . | -1.6 | .
CNC(=O)/C(C#N)=c1\s/c(=C/C(=O)OC)c(=O)n1-c1ccccc1 | -12.4 | 6.2 | -2.1 | -1.8 | 13.7 | 68.9*
COc1ccc(CCn2c(=N)c(C(=O)NCC3CCCO3)cc3c(=O)n4ccccc4nc32)cc1 (stereo not drawn) | -14.1 | -18.3 | -8.6 | -16.9 | 1.5 | 57.8*
N#CC1=C(N)NC(SCc2ccc(Br)cc2)=C(C#N)C12CCCCC2 | 4.5 | 26.9 | 3.7 | 45.4* | 22.0 | 19.0
CC(N)C(=O)NC(C(=O)N1CCCC1C(=O)NC(c1ccccc1)c1ccccc1)C(C)C (stereo not drawn) | -11.5 | -5.3 | . | -6.6 | 4.0 | -1.5
CC1CCCC(NCC(O)COC(c2ccc(F)cc2)c2ccc(F)cc2)C1C (stereo not drawn) | -5.8 | 16.8 | 56.5* | 7.0 | 29.7 | -1.7
COc1cc(NC(=O)CSc2ncnc3c2cnn3Cc2ccccc2)cc(OC)c1 | 2.4 | 0.0 | 4.6 | -1.0 | 4.5 | 13.5
O=C(Nc1ccc([N+](=O)[O-])cc1)C1CC1(c1ccccc1)c1ccccc1 (stereo not drawn) | 24.0 | 53.6* | -2.1 | -5.6 | 1.2 | 28.3
